ChEMBL document CHEMBL5661979, “Pharmacological inhibition of BMK1 suppresses tumor growth through promyelocytic leukemia protein” (Cancer Cell, 2010)

Assays:
[1] = molecular target: Mitogen-activated protein kinase 3 (Homo sapiens, UniProt P27361); test: Inhibition of ERK1 in human HeLa cells lysate at 2 uM pre incubated for 15 mins followed by ADP acyl phosphate probe addition and measured after 10 mins by LC-MS/MS analysis relative to control; assay type: subcellular; conditions: time 25.0 min
[2] = molecular target: EKC/KEOPS complex subunit TP53RK (Homo sapiens, UniProt Q96S44); test: Inhibition of PRPK in human HeLa cells lysate pre incubated for 15 mins followed by ADP acyl phosphate probe addition and measured after 10 mins by LC-MS/MS analysis; assay type: subcellular
[3] = molecular target: T1, Serine/threonine-protein kinase Chk1 (Homo sapiens) (UniProt O14757); test: Inhibition of CHK1 K2 site in human HeLa cells lysate at 2 uM pre incubated for 15 mins followed by ATP acyl phosphate probe addition and measured after 10 mins by LC-MS/MS analysis relative to control; assay type: subcellular; conditions: time 25.0 min
T1 sequence (whole entry): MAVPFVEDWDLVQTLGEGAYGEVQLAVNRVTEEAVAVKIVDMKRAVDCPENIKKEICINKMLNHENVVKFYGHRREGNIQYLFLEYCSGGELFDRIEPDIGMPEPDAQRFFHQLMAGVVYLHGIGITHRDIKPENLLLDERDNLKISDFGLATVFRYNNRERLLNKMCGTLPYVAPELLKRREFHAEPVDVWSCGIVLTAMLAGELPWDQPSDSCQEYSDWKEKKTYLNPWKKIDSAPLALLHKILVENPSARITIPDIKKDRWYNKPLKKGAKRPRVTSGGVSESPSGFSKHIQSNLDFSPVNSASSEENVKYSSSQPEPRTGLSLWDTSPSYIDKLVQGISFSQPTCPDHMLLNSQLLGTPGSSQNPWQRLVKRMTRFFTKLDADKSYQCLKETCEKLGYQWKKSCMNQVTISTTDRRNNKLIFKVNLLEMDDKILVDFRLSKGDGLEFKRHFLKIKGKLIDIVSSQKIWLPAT
In short: (§1)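 KiNativ profiling in HeLa lysate (5 mg/mL total protein). Lysate incubated 15 min with inhibitor at 50, 10, 2, 0.8 or 0 μM. ATP or ADP acylphosphate probe then added (5 μM final) and reacted 10 min. Reaction stopped with urea and analysed by targeted MS, using up to four fragment ions per kinase peptide-probe conjugate. % inhibition taken against untreated lysate. Run in duplicate.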

[4] = molecular target: Ribosomal protein S6 kinase beta-1 (Homo sapiens, UniProt P23443); test: Inhibition of P70S6K in human HeLa cells lysate at 2 uM pre incubated for 15 mins followed by ATP acyl phosphate probe addition and measured after 10 mins by LC-MS/MS analysis relative to control; assay type: subcellular; conditions: time 25.0 min
[5] = molecular target: Serine/threonine-protein kinase/endoribonuclease IRE1 (Homo sapiens, UniProt O75460); test: Inhibition of IRE1 in human HeLa cells lysate at 2 uM pre incubated for 15 mins followed by ADP acyl phosphate probe addition and measured after 10 mins by LC-MS/MS analysis relative to control; assay type: subcellular; conditions: time 25.0 min
[6] = molecular target: Ribosomal protein S6 kinase alpha-5 (Homo sapiens, UniProt O75582); test: Inhibition of MSK1 domain 1 K1 site in human HeLa cells lysate at 2 uM pre incubated for 15 mins followed by ADP acyl phosphate probe addition and measured after 10 mins by LC-MS/MS analysis relative to control; assay type: subcellular; conditions: time 25.0 min
[7] = molecular target: Ribosomal protein S6 kinase alpha-1 (Homo sapiens, UniProt Q15418); test: Inhibition of RSK1 domain 2 K1 site in human HeLa cells lysate at 50 uM pre incubated for 15 mins followed by ADP acyl phosphate probe addition and measured after 10 mins by LC-MS/MS analysis relative to control; assay type: subcellular; conditions: time 25.0 min
[8] = molecular target: Dual specificity mitogen-activated protein kinase kinase 3 (Homo sapiens, UniProt P46734); test: Inhibition of MAP2K3 in human HeLa cells lysate pre incubated for 15 mins followed by ADP acyl phosphate probe addition and measured after 10 mins by LC-MS/MS analysis; assay type: subcellular
[9] = molecular target: Ribosomal protein S6 kinase alpha-6 (Homo sapiens) (UniProt Q9UK32); test: Inhibition of C-terminal RPS6KA6 kinase domain (unknown origin) assessed as remaining activity at 10 uM by ATP-competition binding assay relative to control
[10] = Oral bioavailability in Sprague-Dawley rat at 2 mg/kg measured up to 8 hrs by LC-MS/MS analysis; assay type: ADME, organism-based; conditions: in vivo
[11] = molecular target: Serine/threonine-protein kinase 24 (Homo sapiens, UniProt Q9Y6E0); test: Inhibition of MST3 in human HeLa cells lysate at 10 uM pre incubated for 15 mins followed by ATP acyl phosphate probe addition and measured after 10 mins by LC-MS/MS analysis relative to control; assay type: subcellular; conditions: time 25.0 min
[12] = molecular target: T2, Serine/threonine-protein kinase ULK3 (Homo sapiens) (UniProt Q6PHR2); test: Inhibition of ULK3 in human HeLa cells lysate at 50 uM pre incubated for 15 mins followed by ADP acyl phosphate probe addition and measured after 10 mins by LC-MS/MS analysis relative to control; assay type: subcellular; conditions: time 25.0 min
T2 sequence (whole entry): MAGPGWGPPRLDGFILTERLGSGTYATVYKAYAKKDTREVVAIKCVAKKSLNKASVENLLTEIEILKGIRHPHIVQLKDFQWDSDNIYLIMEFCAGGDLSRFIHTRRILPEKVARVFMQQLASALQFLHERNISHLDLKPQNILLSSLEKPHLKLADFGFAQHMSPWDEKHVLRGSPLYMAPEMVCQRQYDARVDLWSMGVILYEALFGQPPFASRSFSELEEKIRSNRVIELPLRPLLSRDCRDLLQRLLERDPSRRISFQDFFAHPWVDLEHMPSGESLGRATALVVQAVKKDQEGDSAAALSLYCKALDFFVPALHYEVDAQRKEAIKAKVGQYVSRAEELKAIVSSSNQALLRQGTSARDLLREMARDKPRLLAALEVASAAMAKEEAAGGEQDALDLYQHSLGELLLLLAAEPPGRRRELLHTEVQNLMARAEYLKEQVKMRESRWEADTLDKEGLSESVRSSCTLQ

[13] = molecular target: Cyclin-dependent kinase 2 (Homo sapiens, UniProt P24941); test: Inhibition of CDK2 K2 site in human HeLa cells lysate at 10 uM pre incubated for 15 mins followed by ADP acyl phosphate probe addition and measured after 10 mins by LC-MS/MS analysis relative to control; assay type: subcellular; conditions: time 25.0 min; in short: as §1
RPS6KA1/RPS6KA2/RPS6KA3 = RPS6KA1/RPS6KA2/RPS6KA3 (Homo sapiens, UniProt P51812+Q15349+Q15418); test: Inhibition of RSK1/RSK2/RSK3 domain 1 in human HeLa cells lysate pre incubated for 15 mins followed by ADP acyl phosphate probe addition and measured after 10 mins by LC-MS/MS analysis; assay type: subcellular
[14] = molecular target: Dual specificity mitogen-activated protein kinase kinase; MEK1/2 (Homo sapiens, UniProt P36507+Q02750); test: Inhibition of MAP2K1/MAP2K2 in human HeLa cells lysate at 2 uM pre incubated for 15 mins followed by ATP acyl phosphate probe addition and measured after 10 mins by LC-MS/MS analysis relative to control; assay type: subcellular; conditions: time 25.0 min
[15] = molecular target: Tyrosine-protein kinase CSK (Homo sapiens, UniProt P41240); test: Inhibition of CSK in human HeLa cells lysate at 10 uM pre incubated for 15 mins followed by ATP acyl phosphate probe addition and measured after 10 mins by LC-MS/MS analysis relative to control; assay type: subcellular; conditions: time 25.0 min

Sequence of Ribosomal protein S6 kinase alpha-5 (O75582 whole entry, looked up, the tested form may be a part): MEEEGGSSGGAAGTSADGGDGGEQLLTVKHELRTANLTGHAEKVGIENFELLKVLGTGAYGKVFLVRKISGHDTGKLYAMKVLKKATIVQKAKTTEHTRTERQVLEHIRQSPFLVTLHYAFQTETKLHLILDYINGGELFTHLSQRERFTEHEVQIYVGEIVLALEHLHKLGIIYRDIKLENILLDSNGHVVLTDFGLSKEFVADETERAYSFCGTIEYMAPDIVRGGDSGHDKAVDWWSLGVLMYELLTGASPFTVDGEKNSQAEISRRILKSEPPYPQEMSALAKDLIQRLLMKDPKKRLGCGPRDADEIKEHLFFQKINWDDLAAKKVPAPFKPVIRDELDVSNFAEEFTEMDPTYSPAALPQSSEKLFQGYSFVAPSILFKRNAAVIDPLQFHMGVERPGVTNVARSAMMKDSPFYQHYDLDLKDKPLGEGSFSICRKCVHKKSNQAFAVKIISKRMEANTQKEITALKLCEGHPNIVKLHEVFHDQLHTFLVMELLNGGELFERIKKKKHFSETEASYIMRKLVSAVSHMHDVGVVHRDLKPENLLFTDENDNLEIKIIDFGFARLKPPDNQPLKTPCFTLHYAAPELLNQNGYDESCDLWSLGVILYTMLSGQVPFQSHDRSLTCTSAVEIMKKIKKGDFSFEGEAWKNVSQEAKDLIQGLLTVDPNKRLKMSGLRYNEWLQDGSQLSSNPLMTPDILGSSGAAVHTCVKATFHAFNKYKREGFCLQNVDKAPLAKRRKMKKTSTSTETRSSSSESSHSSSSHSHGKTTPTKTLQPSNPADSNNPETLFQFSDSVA
Sequence of EKC/KEOPS complex subunit TP53RK (Q96S44 whole entry, one chain of several): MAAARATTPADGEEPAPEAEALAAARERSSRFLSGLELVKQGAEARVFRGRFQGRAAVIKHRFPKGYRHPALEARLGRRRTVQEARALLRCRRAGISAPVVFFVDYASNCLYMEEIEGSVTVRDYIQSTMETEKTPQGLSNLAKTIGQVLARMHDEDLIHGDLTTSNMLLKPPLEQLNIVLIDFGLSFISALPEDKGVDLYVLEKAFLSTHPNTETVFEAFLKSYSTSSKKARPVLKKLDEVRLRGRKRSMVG
Sequence of Serine/threonine-protein kinase/endoribonuclease IRE1 (O75460 19-977 limits assumed): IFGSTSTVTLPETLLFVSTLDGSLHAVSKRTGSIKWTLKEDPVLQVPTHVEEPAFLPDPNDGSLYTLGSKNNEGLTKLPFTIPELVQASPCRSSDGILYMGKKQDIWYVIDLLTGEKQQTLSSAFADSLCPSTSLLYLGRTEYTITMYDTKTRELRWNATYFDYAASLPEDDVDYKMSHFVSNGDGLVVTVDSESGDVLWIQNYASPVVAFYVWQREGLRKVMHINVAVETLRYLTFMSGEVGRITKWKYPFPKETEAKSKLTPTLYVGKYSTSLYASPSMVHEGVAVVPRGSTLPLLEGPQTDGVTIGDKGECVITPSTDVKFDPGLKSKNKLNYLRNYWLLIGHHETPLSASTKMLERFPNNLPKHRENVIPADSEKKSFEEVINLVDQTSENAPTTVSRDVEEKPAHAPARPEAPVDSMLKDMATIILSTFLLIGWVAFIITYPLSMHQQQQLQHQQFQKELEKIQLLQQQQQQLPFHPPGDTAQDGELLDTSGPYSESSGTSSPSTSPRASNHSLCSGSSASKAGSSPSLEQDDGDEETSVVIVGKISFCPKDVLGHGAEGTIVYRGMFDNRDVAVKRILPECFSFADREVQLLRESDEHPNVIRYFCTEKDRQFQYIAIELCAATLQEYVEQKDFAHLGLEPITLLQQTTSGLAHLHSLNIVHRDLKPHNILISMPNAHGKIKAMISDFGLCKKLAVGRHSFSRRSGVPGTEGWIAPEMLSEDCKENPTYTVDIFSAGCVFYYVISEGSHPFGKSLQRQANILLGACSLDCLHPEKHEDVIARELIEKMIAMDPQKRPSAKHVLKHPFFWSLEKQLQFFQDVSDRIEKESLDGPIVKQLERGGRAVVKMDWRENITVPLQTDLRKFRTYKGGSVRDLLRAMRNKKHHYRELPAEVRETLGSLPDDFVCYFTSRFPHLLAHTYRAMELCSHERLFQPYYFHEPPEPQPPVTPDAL
Sequence of Dual specificity mitogen-activated protein kinase kinase; MEK1/2 (P36507 whole entry, looked up): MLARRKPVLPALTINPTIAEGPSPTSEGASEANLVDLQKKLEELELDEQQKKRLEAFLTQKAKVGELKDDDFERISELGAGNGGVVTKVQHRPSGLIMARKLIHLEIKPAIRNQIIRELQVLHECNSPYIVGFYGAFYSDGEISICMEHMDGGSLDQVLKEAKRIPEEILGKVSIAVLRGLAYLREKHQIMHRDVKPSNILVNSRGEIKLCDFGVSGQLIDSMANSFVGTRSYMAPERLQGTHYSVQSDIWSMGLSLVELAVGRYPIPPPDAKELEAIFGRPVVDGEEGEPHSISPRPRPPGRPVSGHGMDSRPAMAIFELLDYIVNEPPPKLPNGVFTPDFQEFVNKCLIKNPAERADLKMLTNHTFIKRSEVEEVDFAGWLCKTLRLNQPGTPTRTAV
Sequence of Dual specificity mitogen-activated protein kinase kinase; MEK1/2 (Q02750 whole entry, looked up): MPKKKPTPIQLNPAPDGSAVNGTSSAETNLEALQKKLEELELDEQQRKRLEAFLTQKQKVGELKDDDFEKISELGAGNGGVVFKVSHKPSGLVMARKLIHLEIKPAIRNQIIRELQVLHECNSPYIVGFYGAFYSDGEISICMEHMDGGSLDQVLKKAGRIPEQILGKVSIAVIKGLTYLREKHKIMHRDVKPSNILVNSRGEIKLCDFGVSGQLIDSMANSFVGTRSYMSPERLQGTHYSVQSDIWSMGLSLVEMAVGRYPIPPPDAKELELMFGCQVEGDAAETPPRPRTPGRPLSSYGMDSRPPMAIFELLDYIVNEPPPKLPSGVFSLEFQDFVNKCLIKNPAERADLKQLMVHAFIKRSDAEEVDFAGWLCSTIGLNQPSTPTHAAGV
Sequence of Serine/threonine-protein kinase 24 (Q9Y6E0 whole entry, looked up): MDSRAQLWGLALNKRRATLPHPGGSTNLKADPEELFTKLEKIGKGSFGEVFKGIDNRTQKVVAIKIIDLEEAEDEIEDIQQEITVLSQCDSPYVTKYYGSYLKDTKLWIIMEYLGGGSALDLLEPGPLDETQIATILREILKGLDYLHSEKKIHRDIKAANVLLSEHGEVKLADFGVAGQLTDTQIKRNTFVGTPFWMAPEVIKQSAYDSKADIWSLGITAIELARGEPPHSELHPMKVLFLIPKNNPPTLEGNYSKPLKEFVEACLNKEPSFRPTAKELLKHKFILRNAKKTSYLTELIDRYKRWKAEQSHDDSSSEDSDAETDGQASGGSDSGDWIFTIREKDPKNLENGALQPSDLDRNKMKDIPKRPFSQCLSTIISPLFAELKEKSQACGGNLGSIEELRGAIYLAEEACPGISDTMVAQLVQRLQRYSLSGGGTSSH
Sequence of Dual specificity mitogen-activated protein kinase kinase 3 (P46734 whole entry, the tested form may be a part): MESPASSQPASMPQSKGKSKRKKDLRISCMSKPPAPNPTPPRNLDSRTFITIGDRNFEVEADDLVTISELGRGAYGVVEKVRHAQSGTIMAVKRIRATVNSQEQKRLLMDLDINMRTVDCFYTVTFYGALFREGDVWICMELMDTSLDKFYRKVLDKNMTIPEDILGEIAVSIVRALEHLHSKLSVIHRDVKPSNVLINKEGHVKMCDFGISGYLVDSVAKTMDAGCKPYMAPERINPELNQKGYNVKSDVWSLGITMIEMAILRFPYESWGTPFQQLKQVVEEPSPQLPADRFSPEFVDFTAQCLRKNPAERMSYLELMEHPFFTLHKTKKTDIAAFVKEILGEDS
Sequence of Ribosomal protein S6 kinase alpha-1 (Q15418 whole entry, the tested form may be a part): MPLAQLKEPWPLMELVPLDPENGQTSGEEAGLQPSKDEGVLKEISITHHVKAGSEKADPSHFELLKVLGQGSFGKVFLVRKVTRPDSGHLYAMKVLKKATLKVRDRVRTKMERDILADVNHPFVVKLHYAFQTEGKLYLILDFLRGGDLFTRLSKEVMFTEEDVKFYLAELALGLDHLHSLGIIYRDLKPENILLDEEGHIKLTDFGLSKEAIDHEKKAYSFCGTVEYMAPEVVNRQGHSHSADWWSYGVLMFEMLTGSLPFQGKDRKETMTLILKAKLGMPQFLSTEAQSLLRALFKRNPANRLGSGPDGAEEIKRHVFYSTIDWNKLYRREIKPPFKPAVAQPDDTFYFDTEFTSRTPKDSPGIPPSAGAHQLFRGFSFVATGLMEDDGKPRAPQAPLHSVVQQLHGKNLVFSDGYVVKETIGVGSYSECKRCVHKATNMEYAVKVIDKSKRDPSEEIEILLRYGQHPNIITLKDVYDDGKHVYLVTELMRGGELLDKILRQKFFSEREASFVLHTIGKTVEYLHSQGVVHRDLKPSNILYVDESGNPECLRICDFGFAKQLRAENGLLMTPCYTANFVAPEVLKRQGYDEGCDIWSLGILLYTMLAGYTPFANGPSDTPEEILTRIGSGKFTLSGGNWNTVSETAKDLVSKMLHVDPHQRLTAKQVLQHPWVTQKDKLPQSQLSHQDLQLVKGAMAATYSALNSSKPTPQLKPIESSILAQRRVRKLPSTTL
Sequence of Mitogen-activated protein kinase 3 (P27361 whole entry): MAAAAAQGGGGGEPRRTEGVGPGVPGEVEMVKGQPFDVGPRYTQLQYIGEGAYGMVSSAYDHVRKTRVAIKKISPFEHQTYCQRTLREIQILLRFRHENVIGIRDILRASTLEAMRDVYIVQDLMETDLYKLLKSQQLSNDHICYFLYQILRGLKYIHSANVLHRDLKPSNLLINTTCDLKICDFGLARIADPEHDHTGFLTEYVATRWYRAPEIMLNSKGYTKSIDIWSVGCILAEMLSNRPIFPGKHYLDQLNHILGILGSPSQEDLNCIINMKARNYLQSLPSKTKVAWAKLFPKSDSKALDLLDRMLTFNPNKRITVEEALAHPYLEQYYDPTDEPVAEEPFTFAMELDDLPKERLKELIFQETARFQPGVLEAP

CCOc1cc(N2CCC(O)CC2)ccc1Nc1ncc2c(n1)N(C)c1ccccc1C(=O)N2C
inhibition [1]: 16.2% | IC50 [2]: > 50 µM | inhibition [3]: -2% | inhibition [4]: 7% | inhibition [5]: 16.5% | inhibition [6]: 28% | inhibition [7]: 63.8% | IC50 [8]: > 50 µM | Activity [9]: 31% | bioavailability [10]: 69% | inhibition [11]: -7.7% | inhibition [12]: 19.4% | inhibition [13]: -7.5% | IC50 (RPS6KA1/RPS6KA2/RPS6KA3): > 50 µM | inhibition [14]: 0.6% | inhibition [15]: -3.4%
